Data reported in paper PMC4823011 (The American journal of clinical nutrition, 2014).
Where “and” joins values, the source holds several entries; their conditions need not be identical. Equal entries are not always repeated. Where two headings read alike, the source gives them in different places.

What was measured:
[1] = assay type: in vivo, human; details: caplet 855 nmol oral
[2] = assay type: in vivo, human
How it was run: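 Given after a ≥4-wk washout as an IV injection in 1.35 mL sterile saline (pH 7.0, 74 μg folate/mL). Blood was drawn from the opposite arm at 15 min, then every 30 min for 4 h. Plasma M+5/M+0 molar ratios were measured by LC-MS/MS. Amounts were converted to nmol/person from baseline microbiological plasma folate, blood volume and packed cell volume. Half-life came from a one-phase exponential fit to the descending plasma curve.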

[3] = Apparent absorption across the colon calculated with one-compartment model; assay type: in vivo, human
How it was run: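 Enteric-coated caplet with about 12.6% coating mass gain. The absorbed mass was estimated from plasma labeled 5-methyltetrahydrofolate concentration using a three-equation, one-compartment model of small-intestinal folate absorption. Volume of distribution was taken as 387 mL/kg body weight. t_lag, the time plasma enrichment stayed at baseline, was set at 1 h. Plasma was sampled hourly after pyloric passage until 2000, then at 24 and 48 h.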

[4] = 684 nmol (320 μg) cecal infusion after bowel cleansing; cited from earlier work
[5] = cited from earlier work
[6] = model parameter; cited from earlier work
[7] = iv 214 nmol, individual subjects A-I

SMILES: Nc1nc2c(c(=O)[nH]1)N(C=O)C(CNc1ccc(C(=O)N[C@@H](CCC(=O)O)C(=O)O)cc1)CN2 (stereo partly drawn) [[^13C5]5-formyltetrahydrofolate, [glutamyl-^13C5]-[6S]-5-formyltetrahydrofolic acid]
- Detection of [13C5]5-formyltetrahydrofolate (parent) in plasma after caplet ([1]; any subject): did not detect
- Cmax of [13C5]5-methyltetrahydrofolate in plasma ([1]; individual subjects A-F): 0.5 nmol and 2.0 nmol and 3.7 nmol and 4.0 nmol and 1.6 nmol
- 5-formyltetrahydrofolate Cmax (labeled, plasma) [2, 7]: 20.0 nmol and 10.2 nmol and 20.3 nmol and 7.1 nmol and 15.9 nmol and 14.1 nmol and 7.5 nmol and 10.9 nmol and 15.2 nmol
- 5-methyltetrahydrofolate Cmax (labeled metabolite, plasma) [2, 7]: 6.8 nmol and 6.6 nmol and 10.2 nmol and 3.1 nmol and 7.8 nmol and 10.0 nmol and 5.0 nmol and 6.0 nmol and 5.8 nmol
- 5-formyltetrahydrofolate Cmax (labeled, plasma) ([2]; iv 214 nmol, mean ± SEM, n = 9): 13.5 ± 1.6 nmol
- Plasma enrichment with [13C5]5-formyltetrahydrofolate ([2]; plasma samples collected immediately after iv injection, mean ± SEM): 11.6 ± 1.5%
- Apparent absorption across the colon of the 855-nmol dose ([3]; caplet, one-compartment model, mean, excludes 2 subjects without plasma response): 46% and 46.2 ± 16.5%
- bioavailability ([3]; human, plasma, oral, 855 nmol): 34.7 ± 14.3%
- Rate of folate absorption after bolus infusion directly into the cecum [4]: 0.6 ± 0.02 nmol/h
- Apparent absorption in the small intestine ([5]; 500-nmol orally administered test dose): 38 ± 6% and 38%
- Rate of folate absorption across the small intestine ([5]; oral bolus 421–569 nmol, estimated from published data): ~ 34 nmol/h

SMILES: Nc1nc2ncc(CNc3ccc(C(=O)N[C@@H](CCC(=O)O)C(=O)O)cc3)nc2c(=O)[nH]1 [folate]
- Apparent volume of distribution (V) [6]: 387 mL/kg body weight
